Data reported in ChEMBL document CHEMBL1149027, “Anti-AIDS agents, 10. Acacetin-7-O-beta-D-galactopyranoside, an anti-HIV principle from Chrysanthemum morifolium and a structure-activity correlation with some related flavonoids” (J Nat Prod, 1994).

Experiments:
[1] = test system: Human immunodeficiency virus 1; assay: Antiviral activity against HIV1 3B infected in human H9 cells assessed as inhibition of viral replication after 3 days by p24 antigen capture assay; type: functional, organism-based; conditions: Human immunodeficiency virus 1, 3B, H9, 72 h
H9 = assay: Cytotoxicity against human H9 cells after 3 days; type: cell-based; conditions: H9, 72 h
How it was run: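 Uninfected H9 lymphocytes, given the same 1 h mock incubation at 37° and washing, resuspended at 4 × 10^5 cells/ml. Cultured 3 days at 37° with compound. Cell density counted; IC50 = concentration inhibiting uninfected growth by 50%.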

[2] = Therapeutic index, ratio of IC50 for human H9 cells to EC50 for HIV1 3B; type: cell-based; conditions: read-out: TI

| Structure (SMILES) | EC50 [1] | IC50 (H9) | selectivity ratio [2] |
| --- | --- | --- | --- |
| O=c1cc(-c2ccc(Cl)cc2)oc2cc(O)cc(O)c12 | 4 µM | 16 µM | 4 |
| O=c1cc(-c2ccccc2)oc2c([N+](=O)[O-])c(O)cc(O)c12 | 12 µM | 12 µM | 1 |
| COc1ccc(-c2cc(=O)c3c(O)cc(O[C@@H]4O[C@H](CO[C@@H]5O[C@H](C)[C@@H](O)[C@H](O)[C@@H]5O)[C@@H](O)[C@H](O)[C@H]4O)cc3o2)cc1 | > 231 µM | > 231 µM | – |
| CC(=O)OC[C@H]1O[C@@H](Oc2cc(OC(C)=O)c3c(=O)cc(-c4ccc(OC(C)=O)c(OC(C)=O)c4)oc3c2)[C@H](OC(C)=O)[C@@H](OC(C)=O)[C@@H]1OC(C)=O | 6 µM | 6 µM | 1 |
| O=C(CNC(=O)OCc1ccccc1)Oc1cc(O)c2c(=O)cc(-c3ccccc3)oc2c1 | 9 µM | 30 µM | 3 |
| Nc1c(O)cc(O)c2c(=O)cc(-c3ccccc3)oc12 | 11 µM | 34 µM | 3 |
| O=c1cc(-c2ccc(Br)cc2)oc2cc(O)cc(O)c12 | 5 µM | 21 µM | 4 |
| CCCc1cc(=O)c2c(O)cc(O)cc2o1 | 27 µM | 73 µM | 3 |
| O=c1cc(-c2cccc(Cl)c2)oc2cc(O)cc(O)c12 | 4 µM | 14 µM | 3 |
| O=c1cc(C2CCCCC2)oc2cc(O)cc(O)c12 | 19 µM | 42 µM | 2 |
| O=c1cc(-c2ccc(F)cc2)oc2cc(O)cc(O)c12 | 4 µM | 13 µM | 3 |
| COc1ccc(-c2cc(=O)c3c(O)cc(O[C@@H]4O[C@H](CO)[C@H](O)[C@H](O)[C@H]4O)cc3o2)cc1 | 8 µM | 37 µM | 5 |
| O=c1cc(-c2ccccc2)oc2c([N+](=O)[O-])c(O)c([N+](=O)[O-])c(O)c12 | 372 µM | 372 µM | 1 |
| O=c1cc(-c2ccccc2Cl)oc2cc(O)cc(O)c12 | 5 µM | 17 µM | 3 |
| O=c1cc(-c2ccc(O)cc2)oc2cc(O[C@@H]3O[C@H](CO)C(O)[C@H](O)[C@H]3O)cc(O)c12 (single isomer, unassigned) [APIGETRIN] | 61 µM | 115 µM | 2 |
| O=c1cc(-c2ccccc2)oc2c(O)c(O)ccc12 [7,8-DIHYDROXYFLAVONE] | 10 µM | 14 µM | 1 |
| O=c1cc(-c2ccc(O)cc2)oc2cc(O)cc(O)c12 [APIGENIN] | 9 µM | 35 µM | 4 |
| O=C(O)[C@H]1O[C@@H](Oc2cc3oc(-c4ccccc4)cc(=O)c3c(O)c2O)[C@H](O)[C@@H](O)[C@@H]1O [BAICALIN] | 112 µM | 72 µM | < 1 |

| Structure (SMILES) | EC50 [1] | IC50 (H9) | selectivity ratio [2] |
| --- | --- | --- | --- |
| CC(=O)Oc1cc(OC(C)=O)c2c(=O)cc(-c3ccccc3)oc2c1 [CHRYSIN DIACETATE] | 56 µM | > 373 µM | – |
| O=c1cc(-c2ccccc2)oc2cc(O)cc(O)c12 [CHRYSIN] | 5 µM | 47 µM | 9 |
| Oc1cc(O)c2c(c1)O[C@H](c1ccc(O)c(O)c1)[C@@H](O)C2 [CIANIDANOL] | > 345 µM | > 345 µM | – |
| O=c1c(O)c(-c2ccc(O)c(O)c2)oc2cc(O)ccc12 [FISETIN] | 122 µM | 157 µM | 1 |
| O=C1CC(c2ccccc2)Oc2ccccc21 (stereo not drawn) [FLAVANONE] | 58 µM | 45 µM | 1 |
| O=c1cc(-c2ccccc2)oc2ccccc12 [FLAVONE] | 50 µM | 68 µM | 1 |
| O=c1c(O)c(-c2ccccc2)oc2ccccc12 [FLAVONOL] | 13 µM | 17 µM | 1 |
| O=c1c(O)c(-c2ccccc2)oc2cc(O)cc(O)c12 [GALANGIN] | 28 µM | 44 µM | 2 |
| O=c1cc(-c2ccc(O)c(O)c2)oc2cc(O[C@@H]3O[C@H](CO)[C@@H](O)[C@H](O)[C@H]3O)cc(O)c12 [GALUTEOLIN] | 7 µM | 25 µM | 3 |
| COc1ccc([C@@H]2CC(=O)c3c(O)cc(O[C@@H]4O[C@H](CO[C@@H]5O[C@@H](C)[C@H](O)[C@@H](O)[C@H]5O)[C@@H](O)[C@H](O)[C@H]4O)cc3O2)cc1O [HESPERIDIN] | > 164 µM | > 164 µM | – |
| O=c1cc(-c2ccc(O)c(O)c2)oc2cc(O)cc(O)c12 [LUTEOLIN] | 10 µM | 16 µM | 2 |
| O=c1c(O)c(-c2ccc(O)cc2O)oc2cc(O)cc(O)c12 [MORIN] | > 331 µM | > 331 µM | – |
| O=c1c(O)c(-c2cc(O)c(O)c(O)c2)oc2cc(O)cc(O)c12 [MYRICETIN] | 35 µM | 69 µM | 2 |
| O=C1C[C@@H](c2ccc(O)cc2)Oc2cc(O)cc(O)c21 [NARINGENIN] | 92 µM | 294 µM | 3 |
| Cc1cc(=O)c2c(O)cc(O)cc2o1 [NOREUGENIN] | 49 µM | 214 µM | 4 |
| O=c1c(O)c(-c2ccc(O)c(O)c2)oc2cc(O)cc(O)c12 [QUERCETIN] | 132 µM | 132 µM | 1 |
| Cc1cn([C@H]2C[C@H](N=[N+]=[N-])[C@@H](CO)O2)c(=O)[nH]c1=O [ZIDOVUDINE] | 0.04 µM | – | – |
